Several values for one entry are separate records, joined by “and”; a condition that tells them apart may be missing. Equal values may be shown once. Read-outs that look alike come from different tables or passages of the source.
What was measured:
A. baumannii NCTC 13420 = assay: Broth microdilution MIC/MBC, A. baumannii; type: cell-based, Acinetobacter baumannii; conditions: for MIC A. baumannii NCTC 13420: value before the parentheses, two values = two repeats; for MBC A. baumannii NCTC 13420: value in parentheses
P. aeruginosa NCTC 13437 = assay: Broth microdilution MIC/MBC, P. aeruginosa; type: cell-based, Pseudomonas aeruginosa; conditions: for MIC P. aeruginosa NCTC 13437: value before the parentheses, two values = two repeats; for MBC P. aeruginosa NCTC 13437: value in parentheses
Outline: (§1)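 CLSI broth microdilution in cation-adjusted Mueller–Hinton broth. Log-phase cultures were diluted to 7.5 × 10^5 CFU/mL, then mixed 1:1 with 2-fold serial dilutions of gold complexes from DMSO or water stocks, in triplicate, and held 37 °C, 18 h, static. MIC: lowest concentration giving >90% inhibition by OD600 against medium-only and bacteria-only wells. […] E. coli ATCC 25922 quality control was checked each run with ciprofloxacin and […].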

E. cloacae NCTC 13405 = assay: Broth microdilution MIC/MBC, E. cloacae; type: cell-based, Enterobacter cloacae; conditions: for MIC E. cloacae NCTC 13405: value before the parentheses, two values = two repeats; for MBC E. cloacae NCTC 13405: value in parentheses; for fold enhancement of activity over auranofin, E. cloacae: vs auranofin
Outline: as §1

[1] = system: K. pneumoniae ATCC 700603; assay: Broth microdilution MIC/MBC, K. pneumoniae; type: cell-based, Klebsiella pneumoniae; conditions: for MIC K. pneumoniae ATCC 700603: value before the parentheses, two values = two repeats; for MBC K. pneumoniae ATCC 700603: value in parentheses; for fold enhancement of activity over auranofin, K. pneumoniae: vs auranofin
Outline: as §1

S. aureus JE2 (USA300) = assay: Broth microdilution MIC/MBC, S. aureus; type: cell-based, Staphylococcus aureus; conditions: for MIC S. aureus JE2 (USA300): value before the parentheses, two values = two repeats; for MBC S. aureus JE2 (USA300): value in parentheses
Outline: as §1

E. faecium ATCC 700221 = assay: Broth microdilution MIC/MBC, E. faecium; type: cell-based, Enterococcus faecium; conditions: for MBC E. faecium ATCC 700221: value in parentheses; for MIC E. faecium ATCC 700221: value before the parentheses, two values = two repeats
Outline: as §1

E. coli ATCC 25922 = assay: Broth microdilution MIC/MBC, E. coli; type: cell-based, Escherichia coli; conditions: for MIC E. coli ATCC 25922: value before the parentheses, two values = two repeats; for MBC E. coli ATCC 25922: value in parentheses
Outline: as §1

A549 cells = assay: Cytotoxicity assay; type: cell-based, human; conditions: for IC50: read-out: IC50 against A549 cells, means ± SEM from two independent experiments
rat = conditions: cited from earlier work
Log P determination = conditions: n-octanol/water, Au by FAAS
Gram-negative strains = assay: Broth microdilution, Gram-negative strains taken together; type: cell-based

| SMILES | MIC A. baumannii NCTC 13420 (A. baumannii NCTC 13420) | MBC A. baumannii NCTC 13420 (A. baumannii NCTC 13420) | MIC P. aeruginosa NCTC 13437 (P. aeruginosa NCTC 13437) | MBC P. aeruginosa NCTC 13437 (P. aeruginosa NCTC 13437) | MIC E. cloacae NCTC 13405 (E. cloacae NCTC 13405) | MBC E. cloacae NCTC 13405 (E. cloacae NCTC 13405) | MIC K. pneumoniae ATCC 700603 [1] | MBC K. pneumoniae ATCC 700603 [1] | MIC S. aureus JE2 (USA300) (S. aureus JE2 (USA300)) | MBC S. aureus JE2 (USA300) (S. aureus JE2 (USA300)) | MBC E. faecium ATCC 700221 (E. faecium ATCC 700221) | MIC E. coli ATCC 25922 (E. coli ATCC 25922) | MBC E. coli ATCC 25922 (E. coli ATCC 25922) | IC50 (A549 cells) | log P (Log P determination) | MIC E. faecium ATCC 700221 (E. faecium ATCC 700221) | activity toward Gram-negative strains (in words) (Gram-negative strains) | fold enhancement of activity over auranofin, E. cloacae (E. cloacae NCTC 13405) | fold enhancement of activity over auranofin, K. pneumoniae [1] | also measured |
| --- | --- | --- | --- | --- | --- | --- | --- | --- | --- | --- | --- | --- | --- | --- | --- | --- | --- | --- | --- | --- |
| CC[PH](CC)(CC)[Au][S][C@@H]1O[C@H](COC(C)=O)[C@@H](OC(C)=O)[C@H](OC(C)=O)[C@H]1OC(C)=O [Compound 1, (2,3,4,6-Tetra-O-acetyl-1-thio-β-D-glucopyranosato)-(triethylphosphine) Gold(I), reference compound] | 47 µM | 47 µM | 377 µM | 377 µM | 189 µM | 189 µM | 377 µM | 377 µM | 0.04 µM | 0.09 µM | 0.4 µM | 24 µM | 24 µM | 11.3 ± 1.9 µM | 0.56 | – | – | – | – | MBC A. baumannii (A. baumannii NCTC 13420; MIC/MBC): 32 µg/mL; MIC A. baumannii (A. baumannii NCTC 13420; MIC/MBC): 32 µg/mL; MIC A. baumannii NCTC 13420 (A. baumannii NCTC 13420; listed as Auranofin): 47 µM; MBC A. baumannii NCTC 13420 (A. baumannii NCTC 13420; listed as Auranofin): 47 µM; MIC K. pneumoniae ATCC 700603 ([1]; listed as Auranofin): 377 µM; MBC K. pneumoniae ATCC 700603 ([1]; listed as Auranofin): 377 µM; MBC S. aureus (S. aureus JE2 (USA300); Table S1): 0.06 µg/mL; MIC S. aureus (S. aureus JE2 (USA300); Table S1): 0.03 µg/mL; MBC E. faecium (E. faecium ATCC 700221; Table S1): 0.25 µg/mL; MIC E. faecium (E. faecium ATCC 700221; Table S1): 0.12 µg/mL; MBC E. coli (E. coli ATCC 25922; MIC/MBC): 16 µg/mL; MIC E. coli (E. coli ATCC 25922; MIC/MBC): 16 µg/mL; rat acute oral LD50 (rat): 265 mg/kg |
| CC[P+](CC)(CC)[Au-][S]c1ccc([N+](=O)[O-])cc1 [Compound 19, (4-Nitrobenzenethiolato)(triethylphosphine) Gold(I)] | >546 µM | – | >546 µM | – | >546 µM | – | >546 µM | – | – | 0.02 µM | 0.5 µM | >546 µM | – | – | >3.28 | 0.06 µM and 0.1 µM | completely inactive | – | – | MIC S. aureus (S. aureus JE2 (USA300)): in the nanomolar range; fold enhancement of activity over auranofin, S. aureus (S. aureus JE2 (USA300); vs auranofin): up to 10 |
| CC[PH](CC)(CC)[Au][S]c1ccc(C(F)(F)F)cc1 [Compound 20, (4-(Trifluoromethyl)benzenethiolato)(triethylphosphine) Gold(I)] | 520 µM | > 520 µM | >520 µM | – | >520 µM | – | >520 µM | – | – | 0.2 µM | 0.2 µM | >520 µM | – | – | >3.18 | 0.02 µM | completely inactive | – | – | – |
| CC[P+](CC)(CC)[Au-][S]CCO [Compound 21, (2-Mercaptoethanolato)(triethylphosphine) Gold(I)] | 10 µM | 82 µM | 41 µM | 41 µM | 5 µM and 10 µM | 82 µM | 20 µM | 20 µM | 0.03 µM | 0.03 µM | 0.6 µM | 10 µM | 10 µM | – | 1.19 | 0.2 µM and 0.3 µM | – | 19 | 19 | fold enhancement of activity over auranofin, P. aeruginosa (P. aeruginosa NCTC 13437; vs auranofin): 9; cytotoxicity relative to auranofin (times less toxic) (A549 cells; A549 cells, vs auranofin): 1.6; fold enhancement of activity over auranofin, Gram-negative strains (Gram-negative strains; vs auranofin): 5–19 |
| CCP(CC)CC.[Au+].[Cl-] [Compound 25, (Triethylphosphine)gold Chloride] | – | 23 µM | 92 µM | 183 µM | 23 µM | 23 µM | 46 µM | 46 µM | – | 0.2 µM | 0.7 µM | 23 µM | 23 µM | – | 1.74 | – | – | – | – | rat acute oral LD50 (rat): 79.0 mg/kg |
| CC(=O)OCC1O[C@@H]([S][Au-][P+](C)(C)C)C(OC(C)=O)[C@@H](OC(C)=O)[C@@H]1OC(C)=O (stereo partly drawn) [Compound 31, (2,3,4,6-Tetra-O-acetyl-1-thio-β-D-glucopyranosato)-(trimethylphosphine) Gold(I)] | – | 101 µM | 101 µM | 101 µM | 3.1 µM and 3 µM | 3.1 µM and 3 µM | 13 µM | 13 µM | 0.1 µM | 0.2 µM | 0.8 µM | 6 µM | 6 µM | 20.6 ± 3.6 µM | 0.35 | 0.2 µM and 0.4 µM | – | 60 and 61 | 30 | – |
| CCCC[P+](CCCC)(CCCC)[Au-][S][C@@H]1OC(COC(C)=O)[C@@H](OC(C)=O)[C@H](OC(C)=O)C1OC(C)=O (stereo partly drawn) [Compound 32, (2,3,4,6-Tetra-O-acetyl-1-thio-β-D-glucopyranosato)(tri-n-butylphosphine) Gold(I)] | 84 µM | > 336 µM | >336 µM | – | >336 µM | – | >336 µM | – | 3 µM | 3 µM | 3 µM | >336 µM | – | – | >4.32 | 3 µM and 5 µM | completely diminished the activity | – | – | – |
| C[PH](C)(C)[Au][S]CCO [Compound 40, (2-Mercaptoethanolato)(trimethylphosphine) Gold(I)] | 5.7 µM and 6 µM and 3 µM | 23 µM | – | 91 µM | 2.9 µM and 3 µM | 3 µM | 11 µM | 23 µM | 0.3 µM | 0.7 µM | 0.3 µM | – | 11 µM | 35.1 ± 8.9 µM | −0.15 | 0.3 µM | – | 65 | 34 | MIC K. pneumoniae [1]: 11 μ/mL |

— PMC7941214 (Journal of medicinal chemistry, 2019)
